Test results as given in ChEMBL document CHEMBL3864121, “Development of ebsulfur analogues as potent antibacterials against methicillin-resistant Staphylococcus aureus” (Bioorg Med Chem, 2016).
In brackets after ≈: the same amount, converted by molar mass. Activity calls are given as the source filed them. The rule behind the calls is not given here.

Key:
Staphylococcus aureus [1] = experiment: Antibacterial activity against methicillin-sensitive Staphylococcus aureus ATCC 6538 measured after overnight incubation by broth double-dilution method; type: functional
How it was run: (§1)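 MIC by broth double-dilution in liquid Mueller-Hinton medium. Values are reported in µg/mL.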

Staphylococcus aureus [2] = experiment: Antibacterial activity against methicillin-sensitive Staphylococcus aureus ATCC 25923 measured after overnight incubation by broth double-dilution method; type: functional; how it was run: as §1
Staphylococcus aureus [3] = experiment: Antibacterial activity against methicillin-sensitive Staphylococcus aureus ATCC 29213 measured after overnight incubation by broth double-dilution method; type: functional; how it was run: as §1
Staphylococcus aureus [4] = experiment: Antibacterial activity against methicillin-resistant Staphylococcus aureus ATCC 33591 measured after overnight incubation by broth double-dilution method; type: functional; how it was run: as §1
Staphylococcus aureus [5] = experiment: Antibacterial activity against methicillin-resistant Staphylococcus aureus 1 measured after overnight incubation by broth double-dilution method; type: functional; how it was run: as §1
Staphylococcus aureus [6] = experiment: Antibacterial activity against methicillin-resistant Staphylococcus aureus 2 measured after overnight incubation by broth double-dilution method; type: functional; how it was run: as §1
Staphylococcus aureus [7] = experiment: Antibacterial activity against methicillin-resistant Staphylococcus aureus BRS3 measured after overnight incubation by broth double-dilution method; type: functional; how it was run: as §1
Staphylococcus aureus [8] = experiment: Antibacterial activity against methicillin-resistant Staphylococcus aureus C1 measured after overnight incubation by broth double-dilution method; type: functional; how it was run: as §1
Staphylococcus aureus [9] = experiment: Antibacterial activity against methicillin-resistant Staphylococcus aureus C2 measured after overnight incubation by broth double-dilution method; type: functional; how it was run: as §1
Staphylococcus aureus [10] = experiment: Antibacterial activity against methicillin-resistant Staphylococcus aureus C7 measured after overnight incubation by broth double-dilution method; type: functional; how it was run: as §1
Staphylococcus aureus [11] = experiment: Antibacterial activity against methicillin-resistant Staphylococcus aureus C14 measured after overnight incubation by broth double-dilution method; type: functional; how it was run: as §1
Staphylococcus aureus [12] = experiment: Antibacterial activity against methicillin-resistant Staphylococcus aureus C16 measured after overnight incubation by broth double-dilution method; type: functional; how it was run: as §1
Staphylococcus aureus [13] = experiment: Antibacterial activity against methicillin-resistant Staphylococcus aureus C19 measured after overnight incubation by broth double-dilution method; type: functional; how it was run: as §1
Staphylococcus aureus [14] = experiment: Antibacterial activity against methicillin-resistant Staphylococcus aureus G1 measured after overnight incubation by broth double-dilution method; type: functional; how it was run: as §1
Staphylococcus aureus [15] = experiment: Antibacterial activity against methicillin-resistant Staphylococcus aureus G6 measured after overnight incubation by broth double-dilution method; type: functional; how it was run: as §1
Staphylococcus aureus [16] = experiment: Antibacterial activity against methicillin-resistant Staphylococcus aureus G12 measured after overnight incubation by broth double-dilution method; type: functional; how it was run: as §1
Staphylococcus aureus [17] = experiment: Antibacterial activity against methicillin-resistant Staphylococcus aureus G14 measured after overnight incubation by broth double-dilution method; type: functional; how it was run: as §1
Staphylococcus aureus [18] = experiment: Antibacterial activity against methicillin-resistant Staphylococcus aureus NRS4 measured after overnight incubation by broth double-dilution method; type: functional; how it was run: as §1
Staphylococcus aureus [19] = experiment: Antibacterial activity against methicillin-resistant Staphylococcus aureus NRS51 measured after overnight incubation by broth double-dilution method; type: functional; how it was run: as §1
Staphylococcus aureus [20] = experiment: Antibacterial activity against methicillin-resistant Staphylococcus aureus NRS77 measured after overnight incubation by broth double-dilution method; type: functional; how it was run: as §1
Staphylococcus aureus [21] = experiment: Antibacterial activity against methicillin-resistant Staphylococcus aureus S14 measured after overnight incubation by broth double-dilution method; type: functional; how it was run: as §1
Staphylococcus aureus [22] = experiment: Antibacterial activity against methicillin-resistant Staphylococcus aureus S17 measured after overnight incubation by broth double-dilution method; type: functional; how it was run: as §1
Staphylococcus aureus [23] = experiment: Antibacterial activity against methicillin-resistant Staphylococcus aureus S22 measured after overnight incubation by broth double-dilution method; type: functional; how it was run: as §1
Staphylococcus aureus [24] = experiment: Antibacterial activity against methicillin-resistant Staphylococcus aureus S24 measured after overnight incubation by broth double-dilution method; type: functional; how it was run: as §1
Staphylococcus aureus [25] = experiment: Antibacterial activity against methicillin-resistant Staphylococcus aureus USA100 measured after overnight incubation by broth double-dilution method; type: functional; how it was run: as §1
Staphylococcus aureus [26] = experiment: Antibacterial activity against methicillin-resistant Staphylococcus aureus USA200 measured after overnight incubation by broth double-dilution method; type: functional; how it was run: as §1
Staphylococcus aureus [27] = experiment: Antibacterial activity against methicillin-resistant Staphylococcus aureus USA300 measured after overnight incubation by broth double-dilution method; type: functional; how it was run: as §1
Staphylococcus aureus [28] = experiment: Antibacterial activity against methicillin-resistant Staphylococcus aureus USA600 measured after overnight incubation by broth double-dilution method; type: functional; how it was run: as §1
[29] = tested on: Staphylococcus epidermidis; experiment: Antibacterial activity against Staphylococcus epidermidis ATCC 35984 measured after overnight incubation by broth double-dilution method; type: functional; settings: RP62A
How it was run: (§2)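 MIC by broth double-dilution in Mueller-Hinton medium. Re-testing at the time-kill inoculum used 1×10^6 CFU/mL.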

Enterococcus faecalis [30] = experiment: Antibacterial activity against Enterococcus faecalis ATCC 29212 measured after overnight incubation by broth double-dilution method; type: functional; how it was run: as §2
Enterococcus faecalis [31] = experiment: Antibacterial activity against Enterococcus faecalis ATCC 49533 measured after overnight incubation by broth double-dilution method; type: functional; how it was run: as §2
Enterococcus faecium = experiment: Antibacterial activity against Enterococcus faecium BM4105-RF measured after overnight incubation by broth double-dilution method; type: functional; how it was run: as §1
Enterococcus = experiment: Antibacterial activity against Vancomycin-resistant Enterococcus measured after overnight incubation by broth double-dilution method; type: functional; how it was run: as §1
Listeria monocytogenes = experiment: Antibacterial activity against Listeria monocytogenes ATCC 19115 measured after overnight incubation by broth double-dilution method; type: functional; how it was run: as §2
[32] = tested on: Mycolicibacterium smegmatis; experiment: Antibacterial activity against Mycobacterium smegmatis MC2-155 measured after overnight incubation by broth double-dilution method; type: functional; settings: str. MC2 155; how it was run: as §1
Staphylococcus aureus [33] = experiment: Antibiofilm activity against methicillin-sensitive Staphylococcus aureus ATCC 6538 assessed as reduction of biofilm at […] measured after 24 hrs by crystal violet staining based method relative to control; type: functional; set-up: scale not given: the % may be the effect or the level left
[34] = tested on: Staphylococcus epidermidis; experiment: Antibiofilm activity against Staphylococcus epidermidis ATCC 35984 assessed as reduction of biofilm at […] ug/ml measured after 24 hrs by crystal violet staining based method relative to control; type: functional, RP62A; set-up: scale not given: the % may be the effect or the level left
[35] = Cytotoxicity against HEK293 cells assessed as cell death at […] measured after 24 hrs by resazurin dye-based fluorescence analysis relative to untreated control; type: toxicity; settings: human, hek293, 24 h
Staphylococcus aureus [36] = experiment: Bacteriostatic activity against methicillin-resistant Staphylococcus aureus S22 at 0.5 times MIC measured up to 3 to 6 hrs by time kill analysis; type: functional
Staphylococcus aureus [37] = experiment: Bacteriostatic activity against methicillin-resistant Staphylococcus aureus S22 at MIC measured up to 3 to 6 hrs by time kill analysis; type: functional
Staphylococcus aureus [38] = experiment: Bacteriostatic activity against methicillin-resistant Staphylococcus aureus S22 at 4 times MIC measured after 24 hrs by time kill analysis; type: functional
[39] = Cytotoxicity against mouse RBCs assessed as hemolysis up to […] measured after 1 hr; type: toxicity, Erythrocyte; settings: mouse red blood cells, read-out: Activity
Mus musculus = species: Mus musculus; experiment: Cytotoxicity against mouse RBCs assessed as hemolysis at 0.24 to 31.2 ug/ml measured after 1 hr; type: toxicity; settings: erythrocyte
How it was run: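 Murine red blood cells were exposed to compounds at various concentrations, with amikacin as a control. Percent hemolysis was scored against untreated cells (0%) and 1% Triton X (100%).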

[40] = tested on: Staphylococcus epidermidis RP62A; experiment: Inhibition of thioredoxin reductase in Staphylococcus epidermidis ATCC 35984 assessed as induction of ROS production at 1 to 4 times MIC measured after 1 hr by DCFH-DA staining-based fluorescence microscopic analysis
How it was run: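 Untreated cells served as the negative control and 1 mM H2O2 as the positive control. Cells were stained with DCFH-DA (40 µg/mL) and ROS were visualized by fluorescence microscopy.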

Staphylococcus aureus [41] = experiment: Antibacterial activity against methicillin-resistant Staphylococcus aureus S22 using 1 10^6CFU/ml measured after overnight incubation by broth double-dilution method; type: functional

## COc1cc(OC)cc(-n2sc3ccccc3c2=O)c1
Staphylococcus aureus [1]
  MIC: 1 mg/L (≈ 3.48 µM)
Staphylococcus aureus [2]
  MIC: 0.5 mg/L (≈ 1.74 µM)
Staphylococcus aureus [3]
  MIC: ≤ 0.25 mg/L
Staphylococcus aureus [4]
  MIC: ≤ 0.25 mg/L
Staphylococcus aureus [5]
  MIC: ≤ 0.25 mg/L
Staphylococcus aureus [6]
  MIC: 1 mg/L (≈ 3.48 µM)
Staphylococcus aureus [7]
  MIC: 2 mg/L (≈ 6.96 µM)
Staphylococcus aureus [8]
  MIC: 0.5 mg/L (≈ 1.74 µM)
Staphylococcus aureus [9]
  MIC: ≤ 0.25 mg/L
Staphylococcus aureus [10]
  MIC: 0.5 mg/L (≈ 1.74 µM)
Staphylococcus aureus [11]
  MIC: 2 mg/L (≈ 6.96 µM)
Staphylococcus aureus [12]
  MIC: 2 mg/L (≈ 6.96 µM)
Staphylococcus aureus [13]
  MIC: ≤ 0.25 mg/L
Staphylococcus aureus [14]
  MIC: 1 mg/L (≈ 3.48 µM)
Staphylococcus aureus [15]
  MIC: 1 mg/L (≈ 3.48 µM)
Staphylococcus aureus [16]
  MIC: 0.5 mg/L (≈ 1.74 µM)
Staphylococcus aureus [17]
  MIC: ≤ 0.25 mg/L
Staphylococcus aureus [18]
  MIC: 2 mg/L (≈ 6.96 µM)
Staphylococcus aureus [19]
  MIC: 1 mg/L (≈ 3.48 µM)
Staphylococcus aureus [20]
  MIC: 2 mg/L (≈ 6.96 µM)
Staphylococcus aureus [21]
  MIC: ≤ 0.25 mg/L
Staphylococcus aureus [22]
  MIC: 1 mg/L (≈ 3.48 µM)
Staphylococcus aureus [23]
  MIC: 0.5 mg/L (≈ 1.74 µM)
Staphylococcus aureus [24]
  MIC: ≤ 0.25 mg/L
Staphylococcus aureus [25]
  MIC: 0.5 mg/L (≈ 1.74 µM)
Staphylococcus aureus [26]
  MIC: 0.5 mg/L (≈ 1.74 µM)
Staphylococcus aureus [27]
  MIC: ≤ 0.25 mg/L
Staphylococcus aureus [28]
  MIC: 2 mg/L (≈ 6.96 µM)
[29]
  MIC: 0.25 mg/L (≈ 0.87 µM)
Enterococcus faecalis [30]
  MIC: 2 mg/L (≈ 6.96 µM)
Enterococcus faecalis [31]
  MIC: 7.8 mg/L (≈ 27.1 µM)
Enterococcus faecium
  MIC: 3.9 mg/L (≈ 13.6 µM)
Enterococcus
  MIC: 0.5 mg/L (≈ 1.74 µM)
Listeria monocytogenes
  MIC: 2 mg/L (≈ 6.96 µM)
[32]
  MIC: 2 mg/L (≈ 6.96 µM)
Staphylococcus aureus [33]
  Activity: 40%
[34]
  Activity: 50%
[35]
  Activity: > 20%

## CCCCCCCCn1sc2ccccc2c1=O
Staphylococcus aureus [1]
  MIC: 1 mg/L (≈ 3.8 µM)
Staphylococcus aureus [2]
  MIC: 1 mg/L (≈ 3.8 µM)
Staphylococcus aureus [3]
  MIC: 1 mg/L (≈ 3.8 µM)
Staphylococcus aureus [4]
  MIC: 0.5 mg/L (≈ 1.9 µM)
Staphylococcus aureus [5]
  MIC: 0.5 mg/L (≈ 1.9 µM)
Staphylococcus aureus [6]
  MIC: 1 mg/L (≈ 3.8 µM)
Staphylococcus aureus [7]
  MIC: 1 mg/L (≈ 3.8 µM)
Staphylococcus aureus [8]
  MIC: 1 mg/L (≈ 3.8 µM)
Staphylococcus aureus [9]
  MIC: 0.5 mg/L (≈ 1.9 µM)
Staphylococcus aureus [10]
  MIC: 1 mg/L (≈ 3.8 µM)
Staphylococcus aureus [11]
  MIC: 1 mg/L (≈ 3.8 µM)
Staphylococcus aureus [12]
  MIC: 2 mg/L (≈ 7.59 µM)
Staphylococcus aureus [13]
  MIC: 0.5 mg/L (≈ 1.9 µM)
Staphylococcus aureus [14]
  MIC: ≤ 0.25 mg/L
Staphylococcus aureus [15]
  MIC: 1 mg/L (≈ 3.8 µM)
Staphylococcus aureus [16]
  MIC: 1 mg/L (≈ 3.8 µM)
Staphylococcus aureus [17]
  MIC: 1 mg/L (≈ 3.8 µM)
Staphylococcus aureus [18]
  MIC: 1 mg/L (≈ 3.8 µM)
Staphylococcus aureus [19]
  MIC: 1 mg/L (≈ 3.8 µM)
Staphylococcus aureus [20]
  MIC: 1 mg/L (≈ 3.8 µM)
Staphylococcus aureus [21]
  MIC: ≤ 0.25 mg/L
Staphylococcus aureus [22]
  MIC: 1 mg/L (≈ 3.8 µM)
Staphylococcus aureus [23]
  MIC: 1 mg/L (≈ 3.8 µM)
Staphylococcus aureus [24]
  MIC: 1 mg/L (≈ 3.8 µM)
Staphylococcus aureus [25]
  MIC: 2 mg/L (≈ 7.59 µM)
Staphylococcus aureus [26]
  MIC: 3.9 mg/L (≈ 14.8 µM)
Staphylococcus aureus [27]
  MIC: 2 mg/L (≈ 7.59 µM)
Staphylococcus aureus [28]
  MIC: 3.9 mg/L (≈ 14.8 µM)
[29]
  MIC: 1 mg/L (≈ 3.8 µM)
Enterococcus faecalis [30]
  MIC: > 125 mg/L
Enterococcus faecalis [31]
  MIC: > 125 mg/L
Enterococcus faecium
  MIC: 2 mg/L (≈ 7.59 µM)
Enterococcus
  MIC: 0.5 mg/L (≈ 1.9 µM)
Listeria monocytogenes
  MIC: 1 mg/L (≈ 3.8 µM)
[32]
  MIC: 2 mg/L (≈ 7.59 µM)
Staphylococcus aureus [36]
  Activity: Active
Staphylococcus aureus [37]
  Activity: Active
Staphylococcus aureus [38]
  Activity: Active
Staphylococcus aureus [33]
  Activity: 40%
[39]
  hemolysis at 1 h: ≤ 20%
Mus musculus
  Activity: Non-Toxic
[35]
  Activity: > 20%
[40]
  Activity: Active
Staphylococcus aureus [41]
  Activity: Active
